ABHD4 inh: inhibits mouse alpha/beta hydrolase domain 4. Q8VD66. purified mABHD4, FP-Rh probe fluorescence polarization. inhibition, % at 8.92 µM. 370,000 tested, 0.54% active. AID 720543;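 active = inhibition exceeding the mean over every tested compound plus 3 SD, cut at about 30% in these data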;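 note: 0% = plate median of compound wells and 100% = S159A mutant with DMSO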
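assay system = mABHD4 protein | compound dosing = single nominal dose of 8.92 µM, 0.89% DMSO final | read-out basis = percent inhibition of probe binding, normalized to plate controls | schedule = Enzyme–compound pre-incubation 45 min, then probe 60 min, both 25 °C | detection = fluorescence polarization, excitation 525 nm, emission 598 nm, BODIPY TMR filters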
DDE Tn7 FP inh: disrupts Tn7 cyclic peptide binding to fibrin D-Dimer-E complex | FP displacement of FITC-Tn7 peptide from fibrin DD(E); 0% = median of compound wells per plate | 370,000 tested, 0.13% active | AID 720508 | inhibition, % at 8.3 µM | P02675;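 active = inhibition above the mean of compounds falling within the control limits plus 3 SD of them, cut at about 14% in these data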;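 note: 0% = plate median of compound wells and 100% = 10 µM Aha-Tn7 peptide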
Target sequence (P02675 whole entry, looked up): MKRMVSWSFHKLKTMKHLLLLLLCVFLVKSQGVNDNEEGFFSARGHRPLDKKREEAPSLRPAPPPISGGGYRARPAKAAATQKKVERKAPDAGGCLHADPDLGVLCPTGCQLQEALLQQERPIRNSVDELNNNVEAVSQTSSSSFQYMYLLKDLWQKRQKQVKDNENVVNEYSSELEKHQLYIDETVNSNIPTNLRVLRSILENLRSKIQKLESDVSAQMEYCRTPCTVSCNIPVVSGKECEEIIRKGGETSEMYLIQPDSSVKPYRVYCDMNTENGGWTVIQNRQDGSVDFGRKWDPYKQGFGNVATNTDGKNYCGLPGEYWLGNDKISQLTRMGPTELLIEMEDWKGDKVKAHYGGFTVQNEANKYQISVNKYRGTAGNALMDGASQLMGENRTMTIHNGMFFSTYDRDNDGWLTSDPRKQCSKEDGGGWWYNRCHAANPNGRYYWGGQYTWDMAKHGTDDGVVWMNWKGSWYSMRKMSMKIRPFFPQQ
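Assay system: human fibrin DD(E) protein / Input: 2 µM fibrin DD(E) / Benchmarks: high control of 10 µM Aha-Tn7 peptide / Measured by: fluorescence polarization of the labelled Tn7 tracer / Medium: Tris buffer with calcium and detergent, pH 7.8 / Timing: 10 min compound pre-incubation, 3 h probe incubation at room temperature / Repeats: one replicate per compound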
HTRA1 inhibitor: blocks human HTRA1 serine peptidase; inhibition, % at 5.96 µM; recombinant HTRA1, FP-rhodamine activity-based probe, fluorescence polarization; 340,000 tested, 0.5% active; Q92743; in the data active = inhibition above about 36%;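 note: 0% = enzyme with DMSO and 100% = wells lacking enzyme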
SIAE inh: inhibitors of human sialic acid acetylesterase SIAE; Q9HAT2; SIAE FP-Rh probe binding, fluorescence polarization; inhibition, % at 9.66 µM; 370,000 tested, 0.69% active;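 active = inhibition above a cutoff: mean of compounds within the control limits plus 3 SD of those, cut at about 17% in these data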;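 note: 0% = plate median of compound wells and 100% = probe without SIAE protein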
TCR-CD3 inh: inhibitors of human TCR-CD3 interaction | TAMRA-labeled TCR probe fluorescence, biochemical | inhibition, % at 9.4 µM | 360,000 tested, 0.37% active | AID 651800;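 note: recombinant mutant TCR 2C K166C tagged with TAMRA read by polarization; 0% = receptor in buffer alone and 100% = receptor with positive control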
Tn6 DDE FP: DD(E)-Tn6 binding inhibition, primary FP screen. P02675. Fibrin DD(E) TRITC-Tn6 fluorescence polarization displacement. inhibition, % at 8.3 µM. 370,000 tested, 0.21% active. AID 720509;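 active = inhibition above a per-campaign cutoff: mean of compounds within control limits plus 3 SD, cut at about 15% in these data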;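 note: 0% = median of all compound wells on the plate and 100% = blocking peptide control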
HTRA1 conf: HTRA1 (human) inhibition, confirmation; shares compounds with HTRA1 inhibitor; recombinant HTRA1, FP-rhodamine activity-based probe, fluorescence polarization; inhibition, % at 5.96 µM; 1,600 tested, 66% active; AID 540248;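 active = mean inhibition over three repeats above a set limit taken from the earlier primary screen, cut at about 37% in these data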;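 note: 0% = HTRA1 with DMSO and 100% = wells lacking HTRA1; inhibitors block probe binding so polarization drops and inhibition rises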
BSA TAMRA ctr: interferes with TAMRA-BSA probe, flagging TCR-CD3 hits. 1,200 tested, 10% active. shares compounds with TCR-CD3 inh. inhibition, % at 9.4 µM. AID 652035. TAMRA-labeled BSA probe fluorescence counterscreen; in the data active = inhibition above about 23%;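 note: 0% = buffer low control and 100% = reference high control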
TCR-CD3 conf: TCR-CD3 interaction inhibition, confirmation; inhibition, % at 9.4 µM; shares compounds with TCR-CD3 inh; AID 652036; 1,200 tested, 48% active; TAMRA-labeled TCR probe fluorescence binding assay
mABHD4 conf: confirmation of mouse ABHD4 inhibitors; shares compounds with ABHD4 inh; purified mABHD4, FP-Rh probe fluorescence polarization; inhibition, % at 8.92 µM; 1,800 tested, 55% active; AID 720658;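 active = mean inhibition across replicates above the hit cutoff set in the primary screen, cut at about 30% in these data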;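 note: 0% = wild-type ABHD4 with DMSO and 100% = catalytically dead S159A mutant with DMSO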
* marks the source's active call; other numbers are inactive results; nt = no result shown. Most compounds without a hit are left out; they make up all but 1.8% or so of the library. Cut-off read from the data, not from the text of the source, unless noted: active = inhibition above about 19%; inactive = the rest.

SMILES	ABHD4 inh	DDE Tn7 FP inh	HTRA1 inhibitor	SIAE inh	TCR-CD3 inh	Tn6 DDE FP	HTRA1 conf	mABHD4 conf	others
O=C1c2ccccc2C(=O)c2c1ccc(O)c2O	74*	12	76*	19*	16	8	93*	88*
CN1CCOc2c1cnn(CCO)c2=O	4	-2	nt	3	5	6	nt	nt
CCCCCCNC(=O)C1CSCCS(=O)(=O)N1Cc1ccccc1 (stereo not drawn)	-4	-4	nt	-2	nt	-7	nt	nt
N#CC1=C2N=C(N)c3c(sc4c3CCCCC4)N2C2=C(C(=O)CCC2)C1c1ccccc1 (stereo not drawn)	32*	1	40*	11	2	-11	9	-26
O=Nc1ccc(O)c2ncccc12	0	-2	9	-31	3	-5	nt	nt
CCCn1cc(S(=O)(=O)c2ccc(F)cc2)c(=O)c2cc(OCC)ccc21	0	0	-7	-1	0	-6	nt	nt
O=C(CCCC(=O)Nc1cccc(Br)c1)N/N=C/c1cc([N+](=O)[O-])ccc1O	9	1	1	6	9	10	nt	nt
Nc1cc2cccnc2cc1Cl	53*	2	46*	-3	19*	-10	-1	36*	BSA TAMRA ctr=-4;TCR-CD3 conf=4
Oc1ccccc1N=Cc1c(O)ccc2oc3c(c12)CCCC3	30*	-7	43*	7	9	2	68*	-5
CCCc1nc2c3ccccc3ccn2c1CC(C)(C)C	-4	-5	nt	1	-4	3	nt	nt
O=c1oc2ccccc2c(O)c1Cc1cc(Cl)c2cccnc2c1O	33*	6	52*	12	0	-2	54*	27
Cc1ccc(Nc2ccc(N)cc2S(=O)(=O)O)cc1	65*	0	80*	14	0	8	21	18
CC(C)C1Cc2[nH][nH]c(=O)c2C(C2CC2)O1 (stereo not drawn)	2	-5	nt	6	-2	6	nt	nt
COc1ccc(C)cc1N=Nc1ccc(O)c2ncccc12	36*	-2	86*	4	-9	1	64*	39*
CC1(C(=O)Nc2cnc3ccccc3c2)CCN1Cc1ccc(-c2ccccc2)o1 (stereo not drawn)	5	-1	nt	9	-9	3	nt	nt
CC(C)N=c1cc2n(-c3ccc(Cl)cc3)c3ccccc3nc-2cc1Nc1ccc(Cl)cc1	61*	-5	70*	17	12	6	51*	78*
CCN(CC)CCSc1nnc2c3ccccc3n(Cc3ccccc3)c2n1	1	-7	-21	11	-6	3	nt	nt
CCCCCC(=O)Nc1nc(C)c(-c2csc(Nc3cc(OC)ccc3OC)n2)s1	44*	-2	42*	16	1	3	21	56*
O=[N+]([O-])c1ccc(O)c(/C=N/n2c(CO)nc3ccccc32)c1	4	5	4	1	-5	7	nt	nt
CCc1ccc2oc(C(=O)NCCc3ccc(S(N)(=O)=O)cc3)cc(=O)c2c1	-1	4	2	0	8	1	nt	nt
Nc1cc2c(cc1O)CCCC2	30*	-6	44*	7	7	2	30	28
CCN(CC)c1ccc(N=Cc2ccc([N+](=O)[O-])o2)cc1	45*	-2	64*	7	5	-10	41*	16
Cc1ccc(/C=[N+](\[O-])c2ccc(N(C)C)cc2)c2nsnc12	30*	-1	38*	9	8	-3	20	-8
COc1ccc(Cl)cc1NC(=S)NCCSc1ccc(C)cc1	-34	-11	-34	-7	-1	-1	nt	nt
C=CCC(=O)N1CCCC(CO)(Cc2ccc(F)cc2F)C1 (stereo not drawn)	-3	-3	-1	2	6	-3	nt	nt
SMILES	ABHD4 inh	DDE Tn7 FP inh	HTRA1 inhibitor	SIAE inh	TCR-CD3 inh	Tn6 DDE FP	HTRA1 conf	mABHD4 conf	others
Nc1ccc(Nc2ccccc2)c(S(=O)(=O)O)c1	63*	-10	58*	10	22*	5	15	44*	BSA TAMRA ctr=-3;TCR-CD3 conf=9
CCOC(=O)C(C(C)=O)c1c(Br)c(O)c(O)c2c(C(=O)c3ccc(C)cc3)coc12 (stereo not drawn)	32*	-10	69*	-4	-1	-17	78*	38*
CCOc1ccc(C2/C(=C(\O)c3ccc4c(c3)OCCO4)C(=O)C(=O)N2Cc2cccnc2)cc1OCC (stereo not drawn)	-1	1	-2	3	6	9	nt	nt
CCOC(=O)C(C)(C)CC#CCN(CC#Cc1ccccc1)S(=O)(=O)c1ccc(C)cc1	5	1	nt	-1	6	-6	nt	nt
CCCCCCCCCCCCCCCC[n+]1ccccc1	54*	2	70*	1	5	-2	77*	50*
O=C1Nc2ccccc2/C1=N\N=C\c1ccc(O)c(O)c1	48*	-3	49*	4	32*	-3	78*	44*	BSA TAMRA ctr=-15;TCR-CD3 conf=41*
CCCCCCCCCCCCCCCC[n+]1ccc(C(N)=O)cc1	41*	-5	73*	10	5	-5	76*	88*
COc1cccc(N=Nc2ccc(O)c3ncccc23)c1	43*	-7	76*	8	0	-4	67*	48*
O=C1CC(N(O)c2ccccc2)C(=O)N1c1ccc(Cl)c(Cl)c1 (stereo not drawn)	46*	4	60*	7	24*	9	0	89*	BSA TAMRA ctr=6;TCR-CD3 conf=3
O=C(CC12CC3CC(CC(C3)C1)C2)NCC(c1ccc(F)cc1)N1CCOCC1 (stereo not drawn)	-3	0	3	-3	-1	-1	nt	nt
CCCCn1c(N)c(N(CCOC)C(=O)COC(=O)COc2ccccc2C#N)c(=O)[nH]c1=O	0	4	-3	1	-7	4	nt	nt
O=C(COC(=O)c1cccnc1)c1ccc(Cl)c(Cl)c1	-3	-5	-2	-3	-7	-5	nt	nt
C/C(=N\Nc1nc2c(s1)CCCC2)c1ccc(Cl)cc1	32*	-3	54*	11	2	-8	14	50*
O=C(N/N=C/c1c(O)ccc2ccccc12)c1ccc(Br)o1	38*	-10	48*	12	26*	-3	42*	10	BSA TAMRA ctr=-13;TCR-CD3 conf=22*
Cc1ccc2c(c1)c1c3n2CC(=C2C(=O)OC(C)(C)OC2=O)NC3CCC1 (stereo not drawn)	37*	-7	51*	8	17	3	61*	30*
